As usually defined, the IC50 is the midpoint of a concentration-inhibition curve.

The source of these data is ChEMBL document CHEMBL4390704, “1-Aryl-3-(4-methoxybenzyl)ureas as potentially irreversible glycogen synthase kinase 3 inhibitors: Synthesis and biological evaluation” (Bioorg Med Chem Lett, 2019).

The source made the active and inactive calls. The rule behind the calls is not given here.

One experiment deals with T1, Glycogen synthase kinase-3 beta (Homo sapiens, UniProt P49841). The experiment can be described thus: Inhibition of recombinant human GSK3beta using prephosphorylated peptide as substrate measured after 30 mins by Kinase-glo luminescence assay.
Target sequence in this assay (P49841 whole entry): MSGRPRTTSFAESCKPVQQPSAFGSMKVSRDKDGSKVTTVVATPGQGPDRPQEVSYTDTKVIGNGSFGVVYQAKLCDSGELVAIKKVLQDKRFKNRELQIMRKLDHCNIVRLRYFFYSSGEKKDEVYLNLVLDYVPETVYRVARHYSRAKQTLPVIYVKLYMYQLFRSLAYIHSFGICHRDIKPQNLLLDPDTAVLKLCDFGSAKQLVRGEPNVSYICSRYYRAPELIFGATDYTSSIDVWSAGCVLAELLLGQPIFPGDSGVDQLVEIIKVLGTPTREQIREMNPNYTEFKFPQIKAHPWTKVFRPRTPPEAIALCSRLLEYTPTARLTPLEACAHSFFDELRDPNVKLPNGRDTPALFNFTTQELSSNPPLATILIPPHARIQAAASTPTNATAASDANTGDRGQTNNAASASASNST
`COc1ccc(CNC(=O)Nc2nc3ccc(C(=O)CBr)cc3[nH]2)cc1`: the IC50 worked out at 0.13 µM.

Regarding `COc1ccc(CNC(=O)Nc2nc3ccc(C(C)=O)cc3s2)cc1`, the IC50 turned out to be 2.26 µM. The same measure, in the same setting: as for `COc1ccc(CNC(=O)Nc2nc3ccc(C(=O)CBr)cc3s2)cc1`, the figure is 0.77 µM. In the case of `C=CC(=O)c1ccc2nc(NC(=O)NCc3ccc(OC)cc3)[nH]c2c1`, the IC50 came to 1.82 µM. For the molecule `COc1ccc(CNC(=O)Nc2nc3ccc(C#N)cc3s2)cc1`, the half-maximal inhibitory concentration (IC50) was 0.11 µM.

Regarding `COc1ccc(CNC(=O)Nc2nc3ccc(C#N)cc3[nH]2)cc1`, the concentration for half-maximal inhibition (IC50) was determined as 0.086 µM. Same read-out and setting: as for `C=CC(=O)Nc1ccc2nc(NC(=O)NCc3ccc(OC)cc3)sc2c1`, the figure is above 10 µM.

For `C#CC(=O)c1ccc2nc(NC(=O)NCc3ccc(OC)cc3)[nH]c2c1`, the IC50 turned out to be 2.47 µM. On the same count and under the same terms, with `C=CC(=O)Nc1ccc2nc(NC(=O)NCc3ccc(OC)cc3)[nH]c2c1` the figure was above 10 µM; with `C=CC(=O)c1ccc2nc(NC(=O)NCc3ccc(OC)cc3)sc2c1`, 4.05 µM; with `C#CC(=O)c1ccc2nc(NC(=O)NCc3ccc(OC)cc3)sc2c1`, 4.21 µM. On the same count and under the same terms, with `COc1ccc(CNC(=O)Nc2nc3ccc(C(C)=O)cc3[nH]2)cc1` the figure was 0.26 µM.

The next experiment deals with T1, Glycogen synthase kinase-3 beta. The experiment can be described thus: Time-dependent irreversible inhibition of recombinant human GSK3beta at 0.05 to 0.1 uM using prephosphorylated peptide as substrate by Kinase-glo luminescence assay. The method in brief:
(§1)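 Inhibitor pre-incubated with GSK-3β for varying lengths of time before the kinase reaction. Inhibition is expressed as percentage inhibition at each pre-incubation time.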
Target sequence in this assay (P49841 whole entry, looked up): as the sequence (P49841 whole entry) above
Turning to `COc1ccc(CNC(=O)Nc2nc3ccc(C#N)cc3[nH]2)cc1`, the TDI result is “Active”.

For another experiment the target is unchanged. The experiment can be described thus: Time-dependent irreversible inhibition of recombinant human GSK3beta at 0.05 to 0.2 uM using prephosphorylated peptide as substrate by Kinase-glo luminescence assay. The method in brief: as §1
Target sequence in this assay (P49841 whole entry, looked up): as the sequence (P49841 whole entry) above
Take `COc1ccc(CNC(=O)Nc2nc3ccc(C(=O)CBr)cc3[nH]2)cc1`: the TDI entry was “Active”.
